According to ChEMBL document CHEMBL1151261, “Antineoplastic agents. 509: synthesis of fluorcombstatin phosphate and related 3-halostilbenes(1)” (J Nat Prod, 2005):
≈ marks a conversion by molar mass, not a printed value. Calls of active or inactive are those of the source. The calls are words filed in the database; no cut-off is given here.

Tests used:
MCF7 = assay: Cytotoxicity against human MCF7 cells after 48 hrs by sulforhodamine B assay; format: functional; conditions: MCF7, 48 h
Procedure, shortened: (§1)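 Human tumor lines exposed to compound for 48 h, then fixed with trichloroacetic acid and stained with sulforhodamine B (NCI standard protocol); optical density read on a microplate reader. GI50 is the concentration giving a 50% reduction in net protein increase, calculated from optical density data.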

KM-20L2 = assay: Cytotoxicity against human KM20L2 cells after 48 hrs by sulforhodamine B assay; format: functional; conditions: KM-20L2, 48 h; procedure, shortened: as §1
DU-145 = assay: Cytotoxicity against human DU145 cells after 48 hrs by sulforhodamine B assay; format: functional; conditions: DU-145, 48 h; procedure, shortened: as §1
BXPC-3 = assay: Cytotoxicity against human BxPC3 cells after 48 hrs by sulforhodamine B assay; format: functional; conditions: BXPC-3, 48 h; procedure, shortened: as §1
SF-268 = assay: Cytotoxicity against human SF268 cells after 48 hrs by sulforhodamine B assay; format: functional; conditions: SF-268, 48 h; procedure, shortened: as §1
NCI-H460 = assay: Cytotoxicity against human NCI-H460 cells after 48 hrs by sulforhodamine B assay; format: functional; conditions: NCI-H460, 48 h; procedure, shortened: as §1
P388 = assay: Cytotoxicity against mouse P388 cells after 48 hrs by Coulter particle counting; conditions: P388, 48 h, read-out: ED50 (the source's name)
[1] = tested on: Stenotrophomonas maltophilia; assay: Antimicrobial activity against Stenotrophomonas maltophilia ATCC 13637 at 64 ug/mL after 24 hrs by broth microdilution assay; format: functional, organism-based
Procedure, shortened: (§2)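 NCCLS bacterial broth microdilution (M7-A5). Overnight colonies diluted to about 5×10^5 CFU/mL final; 2-fold compound dilutions (DMSO stock) in cation-adjusted Mueller Hinton II broth; DMSO turbidity control; 35 °C without agitation, 24 h. MIC = lowest concentration with optically clear wells.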

Streptococcus pneumoniae = assay: Antimicrobial activity against Streptococcus pneumoniae ATCC 6303 at 64 ug/mL after 24 hrs by broth microdilution assay; format: functional, organism-based
Procedure, shortened: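 Streptococcus tested by NCCLS broth microdilution in cation-adjusted MHII broth with 3% lysed horse blood. Final inoculum about 5×10^5 CFU/mL; 2-fold compound dilutions from DMSO; DMSO turbidity control; 35 °C without agitation, 24 h. MIC = lowest concentration with no visible growth.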

Escherichia coli = assay: Antimicrobial activity against Escherichia coli ATCC 25922 at 64 ug/mL after 24 hrs by broth microdilution assay; format: functional, organism-based; procedure, shortened: as §2
Micrococcus luteus = assay: Antimicrobial activity against Micrococcus luteus Presque Isle 456 at 64 ug/mL after 24 hrs by broth microdilution assay; format: functional, organism-based; procedure, shortened: as §2
Cryptococcus neoformans = assay: Antimicrobial activity against Cryptococcus neoformans ATCC 90112 at 64 ug/mL after 72 hrs by broth microdilution assay; format: functional, organism-based
Procedure, shortened: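 Yeast NCCLS broth microdilution (M27-A). Inoculum 0.5 to 2.5×10^3 CFU/mL; 2-fold dilutions in 0.165 M MOPS-buffered RPMI 1640, pH 7.0; compound from DMSO, DMSO-only turbidity control; 35 °C without agitation; read at 72 h (Cryptococcus). MIC = lowest concentration giving no visible growth.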

Staphylococcus aureus = assay: Antimicrobial activity against Staphylococcus aureus ATCC 29213 at 64 ug/mL after 24 hrs by broth microdilution assay; format: functional, organism-based; procedure, shortened: as §2
Enterobacter cloacae = assay: Antimicrobial activity against Enterobacter cloacae ATCC 13047 at 64 ug/mL after 24 hrs by broth microdilution assay; format: functional, organism-based; procedure, shortened: as §2
Candida albicans = assay: Antimicrobial activity against Candida albicans ATCC 90028 at 64 ug/mL after 48 hrs by broth microdilution assay; format: functional, organism-based
Procedure, shortened: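 Yeast NCCLS broth microdilution (M27-A). Inoculum 0.5 to 2.5×10^3 CFU/mL; 2-fold dilutions in 0.165 M MOPS-buffered RPMI 1640, pH 7.0; compound from DMSO, DMSO-only turbidity control; 35 °C without agitation; read at 48 h (Candida). MIC = lowest concentration giving no visible growth.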

Enterococcus faecalis = assay: Antimicrobial activity against Enterococcus faecalis ATCC 29212 at 64 ug/mL after 24 hrs by broth microdilution assay; format: functional, organism-based; procedure, shortened: as §2

Row | Structure (SMILES) | GI50 (MCF7) | GI50 (KM-20L2) | GI50 (DU-145) | GI50 (BXPC-3) | GI50 (SF-268) | GI50 (NCI-H460) | EC50 (P388) | Activity [1] | Activity (Streptococcus pneumoniae) | Activity (Escherichia coli) | Activity (Micrococcus luteus) | Activity (Cryptococcus neoformans) | Activity (Staphylococcus aureus) | Activity (Enterobacter cloacae) | Activity (Candida albicans) | Activity (Enterococcus faecalis)
1 | COc1ccc(/C=C\c2cc(Br)c(OC)c(OC)c2)cc1OP(=O)([O-])[O-].[K+].[K+] | 0.0035 mg/L | 0.24 mg/L | 0.0028 mg/L | 0.2 mg/L | 0.0032 mg/L | 0.0029 mg/L | < 0.01 mg/L | – | – | – | – | – | – | – | – | –
2 | C1CCNCC1.C1CCNCC1.COc1ccc(/C=C\c2cc(F)c(OC)c(OC)c2)cc1OP(=O)(O)O | 0.011 mg/L | > 1 mg/L | 0.011 mg/L | 0.39 mg/L | 0.0075 mg/L | 0.022 mg/L | 0.004 mg/L | – | – | – | – | – | – | – | – | –
3 | COc1ccc(/C=C\c2cc(O)c(OC)c(OC)c2)cc1N | 0.06 mg/L (≈ 0.199 µM) | 0.39 mg/L (≈ 1.29 µM) | 0.035 mg/L (≈ 0.116 µM) | 0.37 mg/L (≈ 1.23 µM) | 0.04 mg/L (≈ 0.133 µM) | 0.03 mg/L (≈ 0.0996 µM) | 0.0174 mg/L (≈ 0.0577 µM) | – | – | – | – | – | – | – | – | –
4 | COc1ccc(/C=C\c2cc(F)c(OC)c(OC)c2)cc1OP(=O)(O)O | – | – | – | – | – | – | – | inactive | inactive | inactive | inactive | inactive | inactive | inactive | inactive | inactive
5 | COc1ccc(/C=C\c2cc(Br)c(OC)c(OC)c2)cc1OP(=O)([O-])[O-].[Rb+].[Rb+] | 0.043 mg/L | 2.6 mg/L | 0.042 mg/L | 0.56 mg/L | 0.023 mg/L | 0.041 mg/L | < 0.01 mg/L | – | – | – | – | – | – | – | – | –
6 | COc1ccc(/C=C\c2cc(F)c(OC)c(OC)c2)cc1OP(=O)([O-])[O-].[K+].[K+] | 0.004 mg/L | > 1 mg/L | 0.0037 mg/L | 0.548 mg/L | 0.0039 mg/L | 0.0043 mg/L | 0.0074 mg/L | – | – | – | – | – | – | – | – | –
7 | COc1ccc(/C=C\c2cc(OC)c(OC)c([N+](=O)[O-])c2)cc1[N+](=O)[O-] | 0.37 mg/L (≈ 1.03 µM) | 0.27 mg/L (≈ 0.749 µM) | 0.34 mg/L (≈ 0.944 µM) | 0.39 mg/L (≈ 1.08 µM) | 0.59 mg/L (≈ 1.64 µM) | 0.24 mg/L (≈ 0.666 µM) | > 10 mg/L | – | – | – | – | – | – | – | – | –
8 | COc1ccc(/C=C\c2cc(Br)c(OC)c(OC)c2)cc1OP(=O)([O-])[O-].[Ca+2] | 0.0022 mg/L | 0.37 mg/L | 0.0063 mg/L | < 0.001 mg/L | 0.0022 mg/L | 0.0068 mg/L | 0.288 mg/L | – | – | – | – | – | – | – | – | –
9 | COc1ccc(/C=C\c2cc(O)c(OC)c(OC)c2)cc1O | 0.49 mg/L (≈ 1.62 µM) | 1.2 mg/L (≈ 3.97 µM) | 0.0043 mg/L (≈ 0.0142 µM) | 2.3 mg/L (≈ 7.61 µM) | 0.0083 mg/L (≈ 0.0275 µM) | 0.19 mg/L (≈ 0.628 µM) | 0.26 mg/L (≈ 0.86 µM) | – | – | – | – | – | – | – | – | –
10 | COc1ccc(/C=C\c2cc(N)c(OC)c(OC)c2)cc1N | < 0.01 mg/L | 0.03 mg/L (≈ 0.0999 µM) | 0.044 mg/L (≈ 0.146 µM) | 0.053 mg/L (≈ 0.176 µM) | 0.076 mg/L (≈ 0.253 µM) | 0.014 mg/L (≈ 0.0466 µM) | 0.036 mg/L (≈ 0.12 µM) | – | – | – | – | – | – | – | – | –
11 | COc1ccc(/C=C\c2cc(Br)c(OC)c(OC)c2)cc1OP(=O)([O-])[O-].[Mg+2] | 0.0045 mg/L | 0.27 mg/L | 0.0045 mg/L | 0.074 mg/L | 0.0053 mg/L | 0.0039 mg/L | < 0.01 mg/L | – | – | – | – | – | – | – | – | –
12 | COc1ccc(/C=C/c2cc(Cl)c(OC)c(OC)c2)cc1O | 0.041 mg/L (≈ 0.128 µM) | 1.4 mg/L (≈ 4.36 µM) | 0.038 mg/L (≈ 0.118 µM) | 0.59 mg/L (≈ 1.84 µM) | 0.048 mg/L (≈ 0.15 µM) | 0.034 mg/L (≈ 0.106 µM) | 0.027 mg/L (≈ 0.0842 µM) | – | – | – | – | – | – | – | – | –
13 | COc1ccc(/C=C\c2cc(O)c(OC)c(OC)c2)cc1N.Cl | < 0.01 mg/L | 1.3 mg/L | 0.012 mg/L | 1 mg/L | 0.0022 mg/L | 0.035 mg/L | 0.0289 mg/L | – | – | – | – | – | – | – | – | –
14 | COc1ccc(/C=C\c2cc(Br)c(OC)c(OC)c2)cc1OP(=O)([O-])[O-].[Na+].[Na+] | 0.0041 mg/L | 0.23 mg/L | 0.0046 mg/L | 0.093 mg/L | 0.0034 mg/L | 0.0028 mg/L | < 0.01 mg/L | – | – | – | – | – | – | – | – | –
